Molecules are shown by their SMILES.

A word on the IC50: it is the midpoint of a concentration-inhibition curve.

The nature of the assay: inhibition of HCV infection in cells, late-stage follow-up, counter-screen for HCV core dimerization inhibitor project, Huh-7.5 cells, quantitative PCR, fluorescence (AID 485271). The following applies: Huh-7.5 HCV J6/JFH-1 infection, RT-qPCR viral RNA. The method, boiled down: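 Material: Huh-7.5 human hepatoma cells infected with HCV 2a J6/JFH-1 / Reagent: HCV J6/JFH-1 virus alongside compound / Compound: tenfold series, 100 to 0.001 µM / Detection: TaqMan RT-qPCR of viral RNA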

For `Cc1ccc(Cc2c(C)nc3nc(SCC(=O)NCCCN4CCCCCC4)nn3c2C)cc1`, the IC50 is, setting by setting: (time point 1) 6.6 µM; (time point 2) 12 µM.

(Values after PubChem BioAssay AID485271 (The Scripps Research Institute Molecular Screening Center, 2010).)
